In ChEMBL document CHEMBL3525967, “In vitro glucuronidation of the antibacterial triclocarban and its oxidative metabolites” (Drug Metab Dispos, 2012):

Legend:
[1] = Drug metabolism in human kidney microsomes assessed as N'-glucuronide-triclocarban formation incubated for 5 mins prior to UDPGA addition measured after 30 mins by LC-UV-ESI-MS/MS analysis; assay type: ADME; details: 0.5 h
Summary of the method: (§1)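 Pooled human kidney or liver microsomes (liver: 25 mixed-gender donors), 5 µg protein, in 200 µL 100 mM potassium phosphate pH 7.4. Alamethicin pre-treated on ice 15 min. Final 10 µM TCC (2% DMSO), with 10 mM MgCl2 and 10 mM saccharolactone, preincubated 5 min at 37 °C. Started with UDPGA (20 mM stock). Sampled at 5, 10, 15 and 30 min into ACN containing 1 µM DCC internal standard.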

[2] = Drug excretion in Swiss webster mouse urine assessed as N'-glucuronide-triclocarban formation at 5 mg/kg, po by LC-MS analysis; assay type: ADME, organism-based; design: dose 5 mg/kg, route oral; details: in vivo
Summary of the method: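 Mice were housed two per metabolic cage, with blank urine collected over the 24 h before dosing. TCC was given by oral gavage as a 1 mg/mL solution in 20/80 DMSO/PEG400 (v/v) at 5 mg/kg. Urine was collected at 0-24 h and 24-48 h and analysed by online LC-MS. Values are the mean of two independent experiments.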

Liver microsome = test: Drug metabolism in human liver microsomes assessed as N-glucuronide-triclocarban formation incubated for 5 mins prior to UDPGA addition measured after 30 mins by LC-UV-ESI-MS/MS analysis; assay type: ADME; details: 0.5 h; summary of the method: as §1
[3] = molecular target: T1, UDP-glucuronosyltransferase 2B17 (Homo sapiens, UniProt O75795); test: Drug metabolism assessed as human UGT2B17-mediated N-glucuronide-triclocarban formation expressed in baculovirus infected insect sf9 cells incubated for 5 mins prior to UDPGA addition measured after 5 to 30 mins by LC-UV analysis; assay type: ADME
T1 sequence (O75795 whole entry): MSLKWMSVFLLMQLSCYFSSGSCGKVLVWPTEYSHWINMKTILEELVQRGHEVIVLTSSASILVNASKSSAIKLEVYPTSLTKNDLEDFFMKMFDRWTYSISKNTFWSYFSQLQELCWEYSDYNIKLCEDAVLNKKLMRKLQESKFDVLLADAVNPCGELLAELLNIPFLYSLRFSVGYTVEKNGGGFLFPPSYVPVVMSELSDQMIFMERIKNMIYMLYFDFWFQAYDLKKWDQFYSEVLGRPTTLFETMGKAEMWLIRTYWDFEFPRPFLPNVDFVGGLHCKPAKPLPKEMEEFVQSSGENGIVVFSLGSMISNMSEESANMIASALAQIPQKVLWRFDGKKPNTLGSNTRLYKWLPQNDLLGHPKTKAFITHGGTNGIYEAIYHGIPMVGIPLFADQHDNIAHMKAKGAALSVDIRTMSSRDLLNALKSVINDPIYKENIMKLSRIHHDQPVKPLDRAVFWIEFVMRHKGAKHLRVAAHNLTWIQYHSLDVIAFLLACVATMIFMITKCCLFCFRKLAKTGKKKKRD
Summary of the method: (§2)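 Microsomes or UGT Supersomes (5 µg protein) were held 15 min on ice with alamethicin in 100 mM potassium phosphate pH 7.4. TCC was added at 10 µM (2% DMSO) with 10 mM MgCl2 and 10 mM saccharolactone, pre-warmed 5 min at 37 °C, then started with UDPGA. Samples at 5, 10, 15 and 30 min were quenched in ACN. Product was read by LC-UV at 265 nm; rate came from regression over time, three incubations.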

[4] = Drug metabolism in microsomes (unknown origin) assessed as retention time at 10 uM by LC-UV-MS method; assay type: ADME, Microsome
Summary of the method: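 Retention times were measured on a C18 column (2 × 100 mm, 2.2 µm) at 300 µL/min. Solvent A was 25 mM ammonium acetate with 0.1% acetic acid; solvent B was ACN. Gradient: 30% B isocratic for 2 min, convex 30–85% B to 7.5 min, then […]. Detection was UV at 265 nm and ESI-MS in SRM mode.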

[5] = molecular target: T2, UDP-glucuronosyltransferase 1A8 (Homo sapiens, UniProt Q9HAW9); test: Drug metabolism assessed as human UGT1A8-mediated N-glucuronide-triclocarban formation expressed in baculovirus infected insect sf9 cells incubated for 5 mins prior to UDPGA addition measured after 5 to 30 mins by LC-UV analysis; assay type: ADME; summary of the method: as §2
T2 sequence (Q9HAW9 whole entry): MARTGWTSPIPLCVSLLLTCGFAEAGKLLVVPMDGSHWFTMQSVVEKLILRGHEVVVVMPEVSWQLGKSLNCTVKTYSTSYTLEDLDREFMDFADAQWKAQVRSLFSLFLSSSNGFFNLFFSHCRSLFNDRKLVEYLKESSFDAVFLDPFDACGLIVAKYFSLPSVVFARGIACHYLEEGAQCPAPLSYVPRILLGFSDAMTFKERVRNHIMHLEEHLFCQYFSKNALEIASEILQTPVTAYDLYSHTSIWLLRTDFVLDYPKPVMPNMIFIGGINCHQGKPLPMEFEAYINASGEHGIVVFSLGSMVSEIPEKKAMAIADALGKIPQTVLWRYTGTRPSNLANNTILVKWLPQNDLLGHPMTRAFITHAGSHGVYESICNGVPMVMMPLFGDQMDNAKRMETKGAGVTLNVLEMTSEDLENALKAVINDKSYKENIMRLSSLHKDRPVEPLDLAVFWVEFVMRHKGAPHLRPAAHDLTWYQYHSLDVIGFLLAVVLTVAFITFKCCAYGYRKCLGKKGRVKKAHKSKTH

[6] = Drug excretion in Sprague-Dawley rat urine assessed as 3'-O-glucuronide-triclocarban formation at 1 mg/kg, po by LC-MS analysis; assay type: ADME, organism-based; design: dose 1 mg/kg, route oral; details: in vivo
[7] = molecular target: T3, UDP-glucuronosyltransferase 1A3 (Homo sapiens, UniProt P35503); test: Drug metabolism assessed as human UGT1A3-mediated N'-glucuronide-triclocarban formation expressed in baculovirus infected insect sf9 cells incubated for 5 mins prior to UDPGA addition measured after 5 to 30 mins by LC-UV analysis; assay type: ADME; summary of the method: as §2
T3 sequence (P35503 whole entry): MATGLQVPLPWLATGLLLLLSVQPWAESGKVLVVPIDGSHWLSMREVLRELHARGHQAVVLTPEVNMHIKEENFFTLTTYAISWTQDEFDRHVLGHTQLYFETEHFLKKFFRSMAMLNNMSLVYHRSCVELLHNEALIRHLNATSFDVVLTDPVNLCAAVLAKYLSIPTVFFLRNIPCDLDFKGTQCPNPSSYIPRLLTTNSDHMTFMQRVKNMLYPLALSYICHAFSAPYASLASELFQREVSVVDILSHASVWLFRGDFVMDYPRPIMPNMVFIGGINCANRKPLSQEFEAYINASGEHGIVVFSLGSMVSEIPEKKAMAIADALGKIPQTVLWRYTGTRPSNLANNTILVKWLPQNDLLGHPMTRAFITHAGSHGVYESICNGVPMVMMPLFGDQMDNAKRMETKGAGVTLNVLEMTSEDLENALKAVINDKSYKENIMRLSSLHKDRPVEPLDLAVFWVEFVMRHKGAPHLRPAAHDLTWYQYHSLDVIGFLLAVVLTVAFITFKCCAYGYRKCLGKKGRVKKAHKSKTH

O=C(Nc1ccc(Cl)cc1)Nc1ccc(Cl)c(Cl)c1 [TRICLOCARBAN]
Drug metabolism [1]: metabolite_detected | Drug excretion [2]: metabolite_detected | Drug metabolism (Liver microsome): metabolite_detected | Drug metabolism [3]: metabolite_not_detected | Retention_time [4]: 5.1 min | Drug metabolism [5]: metabolite_not_detected | Drug excretion [6]: metabolite_detected | Drug metabolism [7]: metabolite_not_detected
